Columns and labels:
[1] = target: T1, human kidney-type glutaminase (hKGA124-669) (Homo sapiens, UniProt O94925); experiment: in vitro GLS assay with L-[3H]-glutamine as substrate; format: biochemical; settings: for GLS inhibitory potency in words: comparison with compounds 8 and 3a
T1 sequence (O94925 124-669): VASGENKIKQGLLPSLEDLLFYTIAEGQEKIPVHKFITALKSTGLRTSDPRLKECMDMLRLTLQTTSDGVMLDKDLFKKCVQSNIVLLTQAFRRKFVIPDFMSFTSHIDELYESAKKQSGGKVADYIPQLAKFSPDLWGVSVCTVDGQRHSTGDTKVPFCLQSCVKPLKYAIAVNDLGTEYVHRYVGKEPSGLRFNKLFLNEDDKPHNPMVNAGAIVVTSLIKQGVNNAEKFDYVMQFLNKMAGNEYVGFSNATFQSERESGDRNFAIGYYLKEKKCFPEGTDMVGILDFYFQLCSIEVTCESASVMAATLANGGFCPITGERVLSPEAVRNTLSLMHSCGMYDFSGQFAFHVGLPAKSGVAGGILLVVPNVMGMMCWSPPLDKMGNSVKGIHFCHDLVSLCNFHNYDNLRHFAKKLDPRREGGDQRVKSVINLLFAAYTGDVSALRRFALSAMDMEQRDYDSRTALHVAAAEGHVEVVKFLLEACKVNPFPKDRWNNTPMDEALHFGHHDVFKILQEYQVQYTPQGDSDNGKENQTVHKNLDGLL

[2] = test system: GLS; settings: read-out: GLS inhibition IC50; literature value; cited from earlier work
[3] = format: physicochemical; settings: final concentrations of 1-10 μM
[4] = Aqueous solubility by the shake flask method; format: physicochemical; settings: PBS buffer, 37 °C, pH 7.4, aqueous buffer, thermodynamic from solid
Method in brief: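 Test compound added to PBS (pH 7.4) at 5 mg/mL and shaken at 1000 rpm for 24 h at 37 °C to reach saturation. The solution was then passed through a 0.45 μm PTFE filter and the filtrate diluted. Concentration was quantified by UHPLC–Orbitrap MS on a C18 column (35 °C) with a 0.1% formic acid water/acetonitrile gradient, against a 5-10000 nM calibration curve.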

SMILES	GLS inhibitory potency in words [1]	also measured
O=C(Cc1ccccc1)Nc1nnc(CSCc2nnc(NC(=O)Cc3ccccc3)s2)s1 [Compound 2b, N,N’-(5,5’-Thiobis(methylene)bis(1,3,4-thiadiazole-5,2-diyl))bis(2-phenylacetamide), reference compound]	negligible activity	GLS inhibitory activity ([1]; at concentrations up to 100 μM): no inhibitory activity; IC50 [2]: > 20 µM
O=C(Cc1ccccc1)Nc1nnc(CCSc2nnc(NC(=O)Cc3ccccc3)s2)s1 [Compound 3a, 2-Phenyl-N-(5-(2-(5-(2-phenylacetamido)-1,3,4-thiadiazol-2-yl)ethylthio)-1,3,4-thiadiazol-2-yl)acetamide]	–	behaviour on addition of stock solution to cell culture media [3]: precipitation
Nc1nnc(CCSc2ccc(NC(=O)Cc3ccccc3)nn2)s1 [Compound 18, N-(6-(2-(5-Amino-1,3,4-thiadiazol-2-yl)ethylthio)pyridazin-3-yl)-2-phenylacetamide]	substantially weaker potency	–
O=C(Cc1ccccc1)Nc1ccc(SCCc2nnc(NC(=O)Cc3ccccc3)s2)nn1 [Compound 19, 2-Phenyl-N-(6-(2-(5-(2-phenylacetamido)-1,3,4-thiadiazol-2-yl)ethylthio)pyridazin-3-yl)acetamide]	substantially weaker potency	–

More lines, main results first:

GLS inhibitory potency in words [1]	SMILES	also measured
comparable	Nc1nnc(SCCc2ccc(NC(=O)Cc3ccccc3)nn2)s1 [Compound 24, N-(6-(2-(5-Amino-1,3,4-thiadiazol-2-ylthio)ethyl)pyridazin-3-yl)-2-phenylacetamide]	–
comparable	O=C(Cc1ccccc1)Nc1ccc(CCSc2nnc(NC(=O)Cc3ccccc3)s2)nn1 [Compound 25, 2-Phenyl-N-(6-(2-(5-(2-phenylacetamido)-1,3,4-thiadiazol-2-ylthio)ethyl)pyridazin-3-yl)acetamide]	solubility at 24 h [4]: < 1 µM

— article PMC9115729 (Bioorganic & medicinal chemistry, 2020)
